We go through 26 compounds from ChEMBL document CHEMBL1770121 (Bioorg Med Chem, 2011).

The subject of assay [1] is HepG2. In words: Antiproliferative activity against human HepG2 cells after 48 hrs by MTT assay. In kind it is functional, cell-based. The conditions noted are these: HepG2, 48 h. The method in brief: (§1)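 Log-phase cells grown in RPMI 1640 with 10% FBS were seeded at 2 × 10⁴ cells/mL and left 24 h at 37 °C, 5% CO₂. […] After 48 h MTT was added and the formazan dissolved in 10% SDS–5% isobutyl alcohol–0.01 M HCl overnight at 37 °C. OD was read at 570 nm, three replicate wells per concentration.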
(Tetrazolium dyes change colour on reduction, which living cells bring about.)

The test system of assay [2] is A549. Put plainly: Antiproliferative activity against human A549 cells after 48 hrs by MTT assay. In kind it is functional, cell-based. The conditions noted are these: A549, 48 h. The method in brief: as §1
The subject of assay [3] is B16-F10. In words: Antiproliferative activity against mouse B16F10 cells after 48 hrs by MTT assay. To be noted: B16-F10, 48 h. In kind it is functional, cell-based. The method in brief: as §1
A short description of assay [4]: Inhibition of bovine brain tubulin polymerization after 20 mins by turbidimetry. Further details: species or system Bos taurus. The method in brief:
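Varying concentrations were preincubated with 10 µM tubulin in glutamate buffer at 30 °C, then cooled to 0 °C. GTP was added and the mixtures moved to 0 °C cuvettes in a recording spectrophotometer. Assembly was followed by turbidity on warming to 30 °C.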

Assay [5] has as its system B16-F10. In words: Cell cycle arrest in mouse B16F10 cells assessed as accumulation at G2/M phase at 1 ug/ml after 24 hrs by flow cytometry (Rbv = 12.27%). In kind it is functional.
Assay [6] relates to B16-F10. Put plainly: Cell cycle arrest in mouse B16F10 cells assessed as accumulation at G2/M phase at 5 ug/ml after 24 hrs by flow cytometry (Rbv = 12.27%). In kind it is functional.
Assay [7] deals with B16-F10. Put plainly: Cell cycle arrest in mouse B16F10 cells assessed as accumulation at Go/G1 phase at 1 ug/ml after 24 hrs by flow cytometry (Rbv = 66.15%). In kind it is functional. (In flow cytometry, cells or beads pass a laser one at a time.)
Assay [8] deals with B16-F10. Put plainly: Cell cycle arrest in mouse B16F10 cells assessed as accumulation at Go/G1 phase at 5 ug/ml after 24 hrs by flow cytometry (Rbv = 66.15%). In kind it is functional.
The test system of assay [9] is B16-F10. Put plainly: Cell cycle arrest in mouse B16F10 cells assessed as accumulation at S phase at 1 ug/ml after 24 hrs by flow cytometry (Rbv = 14.96%). Type of assay: functional.
Assay [10] relates to B16-F10. In words: Cell cycle arrest in mouse B16F10 cells assessed as accumulation at S phase at 5 ug/ml after 24 hrs by flow cytometry (Rbv = 14.96%). In kind it is functional.

Each structure is given as a SMILES string. Converted amounts (≈) assume the structure as drawn.

As to `COc1ccc(/C=C/c2cc(OC)cc(OC)c2/C=C/C(=O)c2ccc(C)c(C)c2)cc1`, the IC50 came out at 0.2 µg/mL (≈ 0.467 µM) in assay [1], 0.1 µg/mL (≈ 0.233 µM) in assay [2], 1.4 µg/mL (≈ 3.27 µM) in [3] and 2.6 µg/mL (≈ 6.07 µM) in [4]. Further, the Activity in assay [5] is recorded as 31.5%; in [6], 72.1%; in assay [7], 39.65%; in assay [8], 10.05%; in assay [9], 13.99%; in assay [10], 7.04%.
Take `COc1ccc(/C=C/c2cc(OC)cc(OC)c2/C=C/C(=O)c2ccc(OC)cc2)cc1`: the IC50 in [1] amounted to 4.9 µg/mL (≈ 11.4 µM); in assay [2], 4.5 µg/mL (≈ 10.5 µM); in assay [3], 5.8 µg/mL (≈ 13.5 µM); in [4], 43 µg/mL (≈ 99.9 µM).
The matching figures for `COc1ccc(/C=C/c2cc(OC)cc(OC)c2/C=C/C(=O)c2ccccc2C)cc1`: 5.3 µg/mL (≈ 12.8 µM), 5.9 µg/mL (≈ 14.2 µM), 6.1 µg/mL (≈ 14.7 µM) and 42 µg/mL (≈ 101 µM).
As for `COc1ccc(/C=C/c2cc(OC)cc(OC)c2/C=C/C(=O)c2ccc(C)cc2C)cc1`, the concentration for half-maximal inhibition (IC50) was 0.9 µg/mL (≈ 2.1 µM) in assay [1], 0.3 µg/mL (≈ 0.7 µM) in assay [2], 4 µg/mL (≈ 9.33 µM) in assay [3] and 4.1 µg/mL (≈ 9.57 µM) in assay [4].
`COc1ccc(/C=C/c2cc(OC)cc(OC)c2/C=C/C(=O)c2cccc(OC)c2)cc1`: the IC50 in [1] was found to be 11.6 µg/mL (≈ 26.9 µM); in assay [2], 6.1 µg/mL (≈ 14.2 µM); in assay [3], 4.3 µg/mL (≈ 9.99 µM); in [4] it was 59 µg/mL (≈ 137 µM).
Taken in the same sequence, the figures for `COc1ccc(/C=C/c2cc(OC)cc(OC)c2/C=C/C(=O)c2ccc(Br)cc2)cc1` were 12.9 µg/mL (≈ 26.9 µM), 8.3 µg/mL (≈ 17.3 µM), 6.5 µg/mL (≈ 13.6 µM) and 72 µg/mL (≈ 150 µM).
As for `COc1ccc(/C=C/c2cc(OC)cc(OC)c2/C=C/C(=O)c2ccc(N)cc2)cc1`, the IC50 in assay [1] was 7.5 µg/mL (≈ 18.1 µM); in assay [2] it was 3.8 µg/mL (≈ 9.15 µM); in assay [3], 2.8 µg/mL (≈ 6.74 µM); in assay [4], 36 µg/mL (≈ 86.6 µM).
As to `COc1cc2c(c(OC)c1OC)-c1ccc(OC)c(=O)cc1[C@@H](NC(C)=O)CC2` [COLCHICINE], the IC50 in [1] worked out at 0.23 µg/mL (≈ 0.576 µM); in assay [2], 0.12 µg/mL (≈ 0.3 µM); in [3], 0.5 µg/mL (≈ 1.25 µM). For the same compound, the Activity is 90.46% in assay [5], 2.65% in assay [7] and 2.29% in assay [9].
With `CCCC(C)Oc1ccc(C(=O)/C=C/c2c(/C=C/c3ccc(OC)cc3)cc(OC)cc2OC)cc1` (configuration not stated), the IC50 in [1] amounted to 11.1 µg/mL (≈ 22.8 µM); in assay [2] it was 9.4 µg/mL (≈ 19.3 µM); in assay [3] it was 6.7 µg/mL (≈ 13.8 µM); in assay [4], 55 µg/mL (≈ 113 µM).
The matching figures for `CCOc1ccc(C(=O)/C=C/c2c(/C=C/c3ccc(OC)cc3)cc(OC)cc2OC)cc1`: 8 µg/mL (≈ 18 µM), 7.5 µg/mL (≈ 16.9 µM), 6.4 µg/mL (≈ 14.4 µM) and 26 µg/mL (≈ 58.5 µM).
As for `COc1ccc(/C=C/c2cc(OC)cc(OC)c2/C=C/C(=O)c2cccc(Br)c2)cc1`, the IC50 in assay [1] turned out to be 13 µg/mL (≈ 27.1 µM); in assay [2], 8.1 µg/mL (≈ 16.9 µM); in assay [3], 5.1 µg/mL (≈ 10.6 µM); in [4] it was 76 µg/mL (≈ 159 µM).
Taken in the same sequence, the figures for `COc1ccc(/C=C/c2cc(OC)cc(OC)c2/C=C/C(=O)c2ccc(C(F)(F)F)cc2)cc1` were 18.7 µg/mL (≈ 39.9 µM), 7.8 µg/mL (≈ 16.6 µM), 4.3 µg/mL (≈ 9.18 µM) and 150 µg/mL (≈ 320 µM).
In the case of `COc1ccc(/C=C/c2cc(OC)cc(OC)c2/C=C/C(=O)c2ccccc2)cc1`, the IC50 in [1] was 6.8 µg/mL (≈ 17 µM); in assay [2], 3.9 µg/mL (≈ 9.74 µM); in [3], 3.7 µg/mL (≈ 9.24 µM); in [4], 34 µg/mL (≈ 84.9 µM).
For `COc1ccc(/C=C/c2cc(OC)cc(OC)c2/C=C/C(=O)c2ccc(C)cc2)cc1`, the IC50 in assay [1] was found to be 4.8 µg/mL (≈ 11.6 µM); in [2], 3.6 µg/mL (≈ 8.69 µM); in assay [3] it was 5.3 µg/mL (≈ 12.8 µM); in assay [4], 29 µg/mL (≈ 70 µM).
The matching figures for `COc1ccc(/C=C/c2cc(OC)cc(OC)c2/C=C/C(=O)c2ccc(Cl)c(Cl)c2)cc1`: 10.8 µg/mL (≈ 23 µM), 5.9 µg/mL (≈ 12.6 µM), 7.5 µg/mL (≈ 16 µM) and 47 µg/mL (≈ 100 µM).
The matching figures for `COc1ccc(/C=C\c2cc(OC)c(OC)c(OC)c2)cc1O` [COMBRETASTATIN A4]: 0.19 µg/mL (≈ 0.601 µM), 0.09 µg/mL (≈ 0.284 µM), 0.4 µg/mL (≈ 1.26 µM) and 0.7 µg/mL (≈ 2.21 µM).
`COc1ccc(/C=C/c2cc(OC)cc(OC)c2/C=C/C(=O)c2ccc(F)cc2)cc1`: the IC50 in assay [1] stood at 12.2 µg/mL (≈ 29.2 µM); in assay [2], 6.6 µg/mL (≈ 15.8 µM); in assay [3], 5.3 µg/mL (≈ 12.7 µM); in assay [4], 64 µg/mL (≈ 153 µM).
The matching figures for `COc1ccc(/C=C/c2cc(OC)cc(OC)c2/C=C/C(=O)c2ccc(N3CCOCC3)cc2)cc1`: 7.3 µg/mL (≈ 15 µM), 3.8 µg/mL (≈ 7.83 µM), 3.3 µg/mL (≈ 6.8 µM) and 38 µg/mL (≈ 78.3 µM).
For `COc1ccc(/C=C/c2cc(OC)cc(OC)c2/C=C/C(=O)c2ccc(Cl)cc2)cc1`, the IC50 came to 13.6 µg/mL (≈ 31.3 µM) in assay [1], 6.4 µg/mL (≈ 14.7 µM) in [2], 4.9 µg/mL (≈ 11.3 µM) in assay [3] and 80 µg/mL (≈ 184 µM) in assay [4].
With `CCCCCCCCCCCCOc1ccc(C(=O)/C=C/c2c(/C=C/c3ccc(OC)cc3)cc(OC)cc2OC)cc1`, the 50% inhibitory concentration (IC50) is 11.6 µg/mL (≈ 19.8 µM) in assay [1], 7.9 µg/mL (≈ 13.5 µM) in assay [2], 12.7 µg/mL (≈ 21.7 µM) in [3] and 58 µg/mL (≈ 99.2 µM) in [4].
The matching figures for `CCCCCCOc1ccc(C(=O)/C=C/c2c(/C=C/c3ccc(OC)cc3)cc(OC)cc2OC)cc1`: 16.2 µg/mL (≈ 32.4 µM), 8.4 µg/mL (≈ 16.8 µM), 10.4 µg/mL (≈ 20.8 µM) and 131 µg/mL (≈ 262 µM).
The matching figures for `COc1ccc(/C=C/c2cc(OC)cc(OC)c2/C=C/C(=O)c2ccc(-c3ccccc3)cc2)cc1`: 10.5 µg/mL (≈ 22 µM), 4.6 µg/mL (≈ 9.65 µM), 10.6 µg/mL (≈ 22.2 µM) and 44 µg/mL (≈ 92.3 µM).
As to `COc1ccc(/C=C/c2cc(OC)cc(OC)c2/C=C/C(=O)c2cccc(Cl)c2)cc1`, the IC50 is 9.5 µg/mL (≈ 21.8 µM) in assay [1], 5.6 µg/mL (≈ 12.9 µM) in [2], 3.3 µg/mL (≈ 7.59 µM) in assay [3] and 41 µg/mL (≈ 94.3 µM) in assay [4].
In the case of `CCCCOc1ccc(C(=O)/C=C/c2c(/C=C/c3ccc(OC)cc3)cc(OC)cc2OC)cc1`, the IC50 in assay [1] is 12.9 µg/mL (≈ 27.3 µM); in assay [2], 8.7 µg/mL (≈ 18.4 µM); in assay [3] it was 5.3 µg/mL (≈ 11.2 µM); in assay [4], 94 µg/mL (≈ 199 µM).
Taken in the same sequence, the figures for `CCN(CC)c1ccc(C(=O)/C=C/c2c(/C=C/c3ccc(OC)cc3)cc(OC)cc2OC)cc1` were 6.3 µg/mL (≈ 13.4 µM), 5.4 µg/mL (≈ 11.5 µM), 8.1 µg/mL (≈ 17.2 µM) and 33 µg/mL (≈ 70 µM).
Taken in the same sequence, the figures for `Oc1ccc(/C=C/c2cc(O)cc(O)c2)cc1` [RESVERATROL] were 38.9 µg/mL (≈ 170 µM), 30.4 µg/mL (≈ 133 µM), 37.3 µg/mL (≈ 163 µM) and 158 µg/mL (≈ 692 µM).

One may read the IC50 as the concentration at which inhibition is half-maximal. Read a low IC50 as greater potency.
